One data set concerns MCF7. The data set is described as follows: Cytotoxicity against human HER2-deficient MCF7 cells expressing estrogen receptor after 48 hrs by MTT assay. Format: functional. The note with it: MCF7, 48 h. Put shortly: (§1)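 Cells (HEK 293T, MCF-7, MDA-MB-231 from ATCC) seeded the day before in medium with serum, penicillin G, streptomycin and 2 mM L-glutamine. Compounds in DMSO, serially diluted in medium, final DMSO ≤0.5% (v/v), same in controls. 48 h at 37 °C, 5% CO2. MTT 3 h, formazan dissolved in DMSO, A570. Triplicates, ≥3 experiments. GI50 from % viable cells.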

The test system of a further data set is MDA-MB-231. Nature of the data set: Cytotoxicity against human HER2/estrogen receptor-deficient MDA-MB-231 cells after 48 hrs by MTT assay. The format is functional. To be noted: MDA-MB-231, 48 h. An outline of the steps: as §1
A short description of data set [1]: Cytotoxicity against HEK293T cells after 48 hrs by MTT assay. The format is cell-based, HEK-293T. The note with it: human. Put shortly:
as §1

Data set [2] can be described thus: Solubility of the compound at 100 uM. The format is physicochemical.
The subject of a further data set is HEK-293T. Nature of the data set: Selectivity index, ratio of GI50 for HEK293T cells to GI50 for human HER2-deficient MCF7 cells. Format: functional.

In the case of `O=C1Nc2ccccc2[C@]12CC(c1ccccc1)=NN2`, the 50% growth inhibitory concentration (GI50) in the data set on MCF7 is above 100 µM.

For `O=C1Nc2ccc(Cl)cc2[C@]12CC(c1ccccc1)=NN2`, the 50% growth inhibitory concentration (GI50) in the data set on MCF7 is above 100 µM.

Take `O=C1Nc2ccc(Br)cc2[C@]12CC(c1ccccc1)=NN2`: the GI50 in the data set on MCF7 is above 100 µM.

Compound `CCOC(=O)[C@H]1C(c2ccccc2)=NN(c2ccccc2)[C@]12C(=O)Nc1ccc(Cl)cc12` yielded a GI50 with MCF7 above 100 µM.

For `O=C(c1ccccc1)[C@H]1C(c2ccccc2)=NN(c2ccccc2)[C@]12C(=O)Nc1ccc(Cl)cc12`, the concentration for 50% growth inhibition (GI50) in the data set with MCF7 was above 100 µM.

`O=C1Nc2ccccc2[C@]12[C@@H](c1ccccc1)C(c1ccccc1)=NN2c1ccccc1`: in the data set on MCF7, the GI50 is above 100 µM.

In turn, `O=C1Nc2ccc(Cl)cc2[C@]12[C@@H](c1ccccc1)C(c1ccccc1)=NN2c1ccccc1` came in with a GI50 in the data set on MCF7 of 37.7 µM.

Turning to `O=C1Nc2cc(Cl)ccc2[C@]12[C@@H](c1ccccc1)C(c1ccccc1)=NN2c1ccccc1`, the concentration for 50% growth inhibition (GI50) was above 50 µM in the data set with MDA-MB-231 and 27.1 µM in the data set on MCF7. The GI50 at 48 h in data set [1] is above 50 µM. The solubility result in data set [2] was “Insoluble”. The RatioGI50 in the data set on HEK-293T is above 2.

As for `O=C1Nc2ccc(Br)cc2[C@]12[C@@H](c1ccccc1)C(c1ccccc1)=NN2c1ccccc1`, the values for the GI50 in the data set with MDA-MB-231 and in the data set on MCF7 were above 100 µM and 7.3 µM, respectively. This compound also registered a GI50 at 48 h in data set [1] above 100 µM. For the same compound, in the data set on HEK-293T, the RatioGI50 was above 13.

As to `O=C1Nc2cc(Br)ccc2[C@]12[C@@H](c1ccccc1)C(c1ccccc1)=NN2c1ccccc1`, the 50% growth inhibitory concentration (GI50) in the data set on MDA-MB-231 came out at 8.3 µM; in the data set with MCF7 it was 9.6 µM. In data set [1], halving of growth (GI50 at 48 h) required 28.9 µM. Moreover, the RatioGI50 with HEK-293T is on record as 3.

For the compound `COc1ccc(C2=NN(c3ccccc3)[C@]3(C(=O)Nc4ccc(Cl)cc43)[C@H]2c2ccccc2)cc1`, halving of growth with MCF7 (GI50) required 33.9 µM.

Compound `COc1ccc(C2=NN(c3ccccc3)[C@]3(C(=O)Nc4cc(Cl)ccc43)[C@H]2c2ccccc2)cc1` came in with a GI50 in the data set on MCF7 of 42.6 µM.

As for `COc1ccc(C2=NN(c3ccccc3)[C@]3(C(=O)Nc4c(Cl)cccc43)[C@H]2c2ccccc2)cc1`, the GI50 is above 100 µM in the data set on MDA-MB-231 and 11.5 µM with MCF7. This compound also had a 50% growth inhibitory concentration (GI50) at 48 h in data set [1] above 100 µM. In addition, the RatioGI50 with HEK-293T is above 8.

With `COc1ccc(C2=NN(c3ccccc3)[C@]3(C(=O)Nc4cc(Br)ccc43)[C@H]2c2ccccc2)cc1`, the figures for the 50% growth inhibitory concentration (GI50) in the data set with MDA-MB-231 and in the data set on MCF7 were 28.6 µM and 7 µM, respectively. Further, in data set [1], the GI50 at 48 h was above 100 µM. Moreover, the RatioGI50 in the data set on HEK-293T was above 14.

In the case of `CC(C)(C)C1=NN(c2ccccc2)[C@]2(C(=O)Nc3cc(Cl)ccc32)[C@H]1c1ccccc1`, the GI50 with MDA-MB-231 was above 50 µM; with MCF7 it was 21.7 µM. Also, in data set [1], the GI50 at 48 h was above 50 µM. In data set [2], the solubility result is on record as “Insoluble”. For the same compound, in the data set on HEK-293T, the RatioGI50 is above 2.

Take `CC(C)(C)C1=NN(c2ccccc2)[C@]2(C(=O)Nc3c(Cl)cccc32)[C@H]1c1ccccc1`: the GI50 stood at 6.4 µM with MDA-MB-231 and 8.6 µM with MCF7. This compound yielded a GI50 at 48 h in data set [1] of 17.8 µM. The RatioGI50 in the data set with HEK-293T is on record as 2.

Consider `CC(C)(C)C1=NN(c2ccccc2)[C@]2(C(=O)Nc3cc(Br)ccc32)[C@H]1c1ccccc1`, for which the concentration for 50% growth inhibition (GI50) with MDA-MB-231 was determined as 15 µM; in the data set with MCF7 it was 8.5 µM. In addition, the concentration for 50% growth inhibition (GI50) at 48 h in data set [1] was determined as 20.9 µM. Also, in the data set on HEK-293T, the RatioGI50 is listed as 2.5.

As to `COc1ccc([C@H]2C(c3ccccc3)=NN(c3ccccc3)[C@]23C(=O)Nc2cc(Cl)ccc23)cc1`, the concentration for 50% growth inhibition (GI50) in the data set on MCF7 is above 100 µM.

The values are drawn from ChEMBL document CHEMBL3232822, “Synthesis of novel spiropyrazoline oxindoles and evaluation of cytotoxicity in cancer cell lines” (Eur J Med Chem, 2014).
